Laboratory results: ChEMBL document CHEMBL1649306, “Arylimidamide DB766, a potential chemotherapeutic candidate for Chagas' disease treatment” (Antimicrob Agents Chemother, 2010)
“And” between values parts separate entries of the source, which are not always exact repeats. Equal values may be shown once. The source made the active and inactive calls. The rule behind the calls is not given here.

Tests used:
[1] = system: Mus musculus; assay: Toxicity in […](H-2k) mouse assessed as mortality at cumulative dose of 200 mg/kg, ip measured after 48 hrs; assay type: organism-based; parameters: dose 200 mg/kg, route intraperitoneal; details: in vivo
In short: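 Uninfected 8–10-week-old female and male Swiss Webster and C3H/He (H-2k) mice injected i.p. on day 1 every 2 h with escalating doses: 5, 15, 30, 50 and 100 mg/kg (cumulative 20, 50, 100, 200 mg/kg). Toxic and subtoxic signs inspected on days 2–3 per OECD guidelines; tolerated dose set at 48 h.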

[2] = system: Trypanosoma cruzi; assay: Antitrypanosomal activity against Trypanosoma cruzi Columbian bloodstream forms infected in C3H mouse assessed as decrease in parasite load at 25 mg/kg/day, ip administered 21 days postinfection measured on day 44; assay type: functional; parameters: scale not given: the % may be the effect or the level left; details: route intraperitoneal
In short: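 C3H/He mice infected i.p. with 10^2 Colombian strain bloodstream forms. Treatment started at parasitemia onset (21 dpi) with daily doses for 10 treatments, 0.1 ml i.p. Parasitemia measured by the Pizzi-Brener method; n ≥ 6 parasitemic mice per group.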

[3] = system: Trypanosoma cruzi; assay: Antitrypanosomal activity against Trypanosoma cruzi Y bloodstream forms infected in Swiss-Webster mouse assessed as decrease in parasitemia at 100 mg/kg/day, ip administered 8 days postinfection measured on day 120; assay type: functional; details: route intraperitoneal
In short: (§1)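 Male Swiss mice infected i.p. with 10^4 Y strain bloodstream forms. Given 0.2 ml i.p. at 5 and 8 dpi, or daily for 10 days from 5 dpi; reference drug given by gavage. Parasitemia measured by the Pizzi-Brener method, cumulative mortality checked daily to 120 dpi, n ≥ 6 per group.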

[4] = system: Trypanosoma cruzi; assay: Antitrypanosomal activity against Trypanosoma cruzi Columbian bloodstream forms infected in C3H mouse assessed as decrease in parasite load at 50 mg/kg/day, po administered 5 days postinfection for 10 consecutive days measured after 41 days; assay type: functional, organism-based
In short: (§2)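 C3H/He mice infected i.p. with 10^3 or 5 × 10^3 Colombian strain bloodstream forms. Treated daily for 10 days with 0.1 ml i.p. or by gavage, reference drug given by gavage. Parasitemia measured by the Pizzi-Brener method; n ≥ 6 parasitemic mice per group.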

[5] = system: Trypanosoma cruzi; assay: Antitrypanosomal activity against Trypanosoma cruzi Y bloodstream forms infected in Swiss-Webster mouse assessed as decrease in parasite-induced cardiac inflammation in mouse at 100 mg/kg/day, ip administered 5 days postinfection for 10 alternate days measured after 14 days postinfection; assay type: functional, Heart; parameters: scale not given: the % may be the effect or the level left; details: route intraperitoneal
[6] = system: Trypanosoma cruzi; assay: Antitrypanosomal activity against Trypanosoma cruzi Y bloodstream forms infected in Swiss-Webster mouse assessed as decrease in parasite load at 25 mg/kg/day, ip administered 5 days postinfection for 10 consecutive days measured after 8 days; assay type: functional; parameters: scale not given: the % may be the effect or the level left; details: route intraperitoneal; in short: as §1
[7] = system: Mus musculus; assay: Cardiotoxicity in […] mouse assessed as effect on heart rate level at 100 mg/kg/day, ip; assay type: toxicity, organism-based; parameters: route intraperitoneal; details: in vivo
In short: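 Colombian strain, 5 × 10³ bloodstream forms i.p. into male C3H/He mice; 100 mg/kg/day given i.p. or by gavage (0.1 ml) daily for 10 doses from parasitemia onset. Mice sedated with diazepam (20 mg/kg i.p.), supine; eight-lead ECG from subcutaneous limb needle electrodes plus precordial lead II. Signal-averaged ECG; heart rate as beats per minute.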

[8] = system: Trypanosoma cruzi; assay: Antitrypanosomal activity against Trypanosoma cruzi Y bloodstream forms infected in Swiss-Webster mouse assessed as decrease in cardiac parasite load at 100 mg/kg/day, ip administered 5 days postinfection for 10 alternate days measured after 14 days postinfection; assay type: functional, Heart; parameters: scale not given: the % may be the effect or the level left; details: route intraperitoneal
[9] = system: Trypanosoma cruzi; assay: Antitrypanosomal activity against bloodstream forms of Trypanosoma cruzi Y infected in Swiss mouse cardiomyocytes assessed as intracellular parasitemia at 10.6 uM after 72 hrs by Pizzi-Brener method; assay type: functional, organism-based
[10] = system: Trypanosoma cruzi; assay: Antitrypanosomal activity against Trypanosoma cruzi Y bloodstream forms infected in Swiss-Webster mouse assessed as survival of mouse at 25 mg/kg/day, ip administered 5 days postinfection for 10 consecutive days measured on day 120; assay type: functional, organism-based; in short: as §1
[11] = system: Trypanosoma cruzi; assay: Antitrypanosomal activity against Trypanosoma cruzi MS1523 epimastigotes after 24 hrs by light microscopy; assay type: functional, organism-based; details: MS1523, 24 h
In short: (§3)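 Epimastigotes from 5-day exponential cultures, 5 × 10^6 parasites/ml in LIT medium, incubated at 28°C up to 96 h with DB766 0 to 32 μM or Bz 0 to 250 μM. Counted daily in a Neubauer chamber. IC50 averaged from at least three determinations in duplicate.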

[12] = system: Trypanosoma cruzi; assay: Antitrypanosomal activity against Trypanosoma cruzi Y bloodstream forms after 2 hrs by light microscopy; assay type: functional, organism-based
In short: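 Bloodstream trypomastigotes from infected Swiss mice at peak parasitemia, 5.0 × 10^6 cells/ml in RPMI 1640 with 5% FBS. Exposed at 37°C to serial dilutions from 0 to 32 μM. Motile live parasites counted by light microscopy in a Neubauer chamber, then IC50 calculated.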

[13] = system: Mus musculus; assay: Hepatotoxicity against Swiss-Webster mouse assessed as GPT at 100 mg/kg/day measured after 14 days postinfection; assay type: toxicity, organism-based; details: in vivo, 336 h
[14] = system: Trypanosoma cruzi; assay: Antitrypanosomal activity against Trypanosoma cruzi Y bloodstream forms infected in Swiss-Webster mouse assessed as decrease in parasite load at 50 mg/kg/day, ip administered 8 days postinfection measured on day 2; assay type: functional; parameters: scale not given: the % may be the effect or the level left; details: route intraperitoneal
In short: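 Two-day regimen in male Swiss mice infected i.p. with 10^4 Y-strain bloodstream forms: i.p. doses (0.2 ml) at 5 and 8 dpi. Circulating parasites quantified at the 8 dpi peak by Pizzi-Brener method; reduction versus infected untreated mice; n ≥ 6 per group.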

[15] = system: Trypanosoma cruzi; assay: Antitrypanosomal activity against Trypanosoma cruzi Y infected in Swiss-Webster mouse assessed as decrease in parasite-induced weight loss at 100 mg/kg/day, ip administered 5 days post-infection for 10 consecutive days measured on day 120; assay type: functional, organism-based
In short: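 Body weight of infected, treated mice followed from 0 to 120 dpi.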

[16] = system: Trypanosoma cruzi; assay: Antitrypanosomal activity against Trypanosoma cruzi 960 epimastigotes after 24 hrs by light microscopy; assay type: functional, organism-based; details: Trypanosoma cruzi, 960, 24 h; in short: as §3
[17] = system: Trypanosoma cruzi; assay: Antitrypanosomal activity against bloodstream forms of Trypanosoma cruzi Columbian after 24 hrs by light microscopy in presence of 50% mouse blood; assay type: functional, organism-based
In short: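 Bloodstream trypomastigotes kept at 4°C for 24 h in freshly isolated 50% mouse blood with serial dilutions (up to 32 μM). Motile live parasites counted in a Neubauer chamber by light microscopy; IC50 calculated as concentration reducing parasite number by 50%.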

[18] = system: Trypanosoma cruzi; assay: Antitrypanosomal activity against Trypanosoma cruzi Columbian bloodstream forms infected in C3H mouse assessed as decrease in parasite load at 25 mg/kg/day, ip administered 5 days postinfection for 10 consecutive days measured after 120 days; assay type: functional, organism-based
[19] = system: Trypanosoma cruzi; assay: Antitrypanosomal activity against Trypanosoma cruzi Columbian bloodstream forms infected in C3H mouse assessed as decrease in parasite load at 100 mg/kg/day, ip administered 5 days postinfection for 10 consecutive days measured after 41days post infection; assay type: functional, organism-based; in short: as §2
[20] = system: Trypanosoma cruzi; assay: Selectivity ratio of IC50 for Trypanosoma cruzi Y bloodstream forms to IC50 for Trypanosoma cruzi Y amastigotes; assay type: functional
[21] = system: Trypanosoma cruzi; assay: Antitrypanosomal activity against Trypanosoma cruzi Columbian bloodstream forms infected in C3H mouse assessed as survival of mouse at 100 mg/kg/day, po administered 5 days postinfection for 10 consecutive days measured after 31 days; assay type: functional
In short: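 Male C3H/He (H-2k) mice infected i.p. with 5 × 10^3 Colombian-strain bloodstream trypomastigotes; only parasitemia-positive mice grouped (n ≥ 6). DB766 100 mg/kg/day given i.p. (0.1 ml) or by gavage (0.1 ml), daily for 10 treatments. Parasitemia by Pizzi-Brener method; mortality checked daily, expressed as cumulative percentage.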

[22] = system: Trypanosoma cruzi; assay: Antitrypanosomal activity against Trypanosoma cruzi RBVIII epimastigotes after 24 hrs by light microscopy; assay type: functional, organism-based; in short: as §3

CC(C)Oc1cc(NC(=N)c2ccccn2)ccc1-c1ccc(-c2ccc(NC(=N)c3ccccn3)cc2OC(C)C)o1 was tested, and the Activity [1] was “Non-toxic”, the Activity [2] was 73% and the inhibition in vivo at 100 mg/kg/day [3] was > 99%. The Activity [4] was “Active”, the Activity [5] was 78% and the Activity [6] was 88%. The Activity [7] was “Toxic”, the Activity [8] was 94% and the IC50 [9] was 25 nM. For the same compound, the Activity [10] was “Active”, the IC50 [11] was 170 nM and the IC90 [11] was 410 nM. For the same compound, the IC50 [12] was 1140 nM, the Activity [13] was “Non-toxic” and the Activity [14] was 88%. The Activity [15] was “inactive”, the IC50 [16] was 90 nM and the IC90 [16] was 280 nM. For the same compound, the IC50 [17] was 1000 nM, the Activity [18] was “Active” and the Activity [19] was “Active”. For the same compound, the Selectivity ratio [20] was >533 and 714, the Activity [21] was 100% and the IC50 [22] was 180 nM. It also gave an IC90 [22] of 440 nM.
